Our source for the IC50 values is ChEMBL document CHEMBL1133040, “Activity-guided isolation of constituents of Cerbera manghas with antiproliferative and antiestrogenic activities” (Bioorg Med Chem Lett, 2000).

The structures appear in SMILES notation. ≈ marks a conversion by molar mass, not a printed value. Where only a bound is given, the exact number is not on record here.

What all share (format): functional, cell-based
Test [1] concerns Col2. Nature of the test: Inhibition of Col2 human colon cancer cell proliferation. The procedure, abridged:
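Col2 human colon cancer cells grown in MEME with 10% NAA, antibiotic-antimycotic and 10% FBS at 37 °C, 5% CO2. Exponentially growing cells seeded onto compounds dissolved in DMSO and grown 3 days at 37 °C. Cells TCA-fixed, stained with 0.4% sulforhodamine B in 1% acetic acid, dye solubilized in 0.1 M Tris, A515 read. % growth computed against day-0 and DMSO-control absorbances.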

Test [2] has as its system Ishikawa. Briefly: Antiestrogenic effects in Ishikawa cells. As to conditions: Homo sapiens.
The test system of test [3] is Ishikawa. Nature of the test: Inhibition of Ishikawa cell proliferation.
Test [4] has as its system Ishikawa. Briefly: Inhibition of antiestrogenic response in Ishikawa cells.
[5] abbreviates: Homo sapiens, Ishikawa, read-out: IC50.

For `COc1cc(C[C@H]2COC(c3ccc(O)c(OC)c3)[C@@]2(O)CO)ccc1O` (stereo partly drawn), the IC50 in test [1] and in test [2] was more than 10 µg/mL throughout.

Regarding `CO[C@@H]1[C@@H](O)[C@H](C)O[C@@H](OC2CC[C@@]3(C)[C@H](CC[C@@H]4[C@@H]3C3OC3[C@]3(C)[C@H](C5=CC(=O)OC5)CC[C@]43O)C2)[C@@H]1O` (stereo in doubt; 1), the IC50 (in general, the concentration that inhibits the measured activity by half) in test [3] (ishikawa) was 0.015 µg/mL (≈ 0.0273 µM); in test [4] (ishikawa), 0.0042 µg/mL (≈ 0.00765 µM).

As to `CO[C@@H]1[C@@H](O)[C@H](C)O[C@@H](OC2CC[C@@]3(C)[C@H](CC[C@@H]4[C@@H]3C3OC3[C@]3(C)[C@H](C5=CC(=O)OC5)CC[C@]43O)C2)[C@@H]1O` (stereo in doubt; 2), the IC50 was 0.02 µg/mL (≈ 0.0365 µM) in test [3] (setting [5]), not above 5 µg/mL in test [1], 0.008 µg/mL (≈ 0.0146 µM) in test [4] (setting [5]) and not above 5 µg/mL in test [2].
